Screens from PubChem BioAssay.
HSF1 inh: HSF1 inhibition; 300,000 compounds, 0.77% hits; activity change, negative = inhibition, % at 7.5 µM (by protocol); NIH3T3-HGL HSE-luciferase, MG132-induced, luminescence 8 h; active compounds read low;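 active = more than half of replicate wells show activity change below -50%, luminescence cut by over half; inconclusive = some wells, but at most half, below -50%; inactive = no replicate well below -50%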;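 also: luciferase reports HSF-1 transcriptional activity via heat shock element; 0% = median of DMSO wells and -100% = zero luminescence signal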
ALR H2O2 inh: inhibitors of human sulfhydryl oxidase ALR; P55789; purified ALR, DTT oxidation, H2O2 HRP-luminol luminescence; inhibition, % (test concentration not listed); 290,000 compounds, 3.8% hits;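 active = mean replicate inhibition above about 79%, with every replicate also reaching it, limit read from the data; inconclusive = only one of the two criteria met; inactive = mean below limit and not every replicate reaching it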
PHOSPHO1 block: blocks human PHOSPHO1 phosphatase activity. recombinant PHOSPHO1, absorbance phosphatase assay. 290,000 compounds, 1.1% hits. inhibition, % at 13.3 µM; in the data active = inhibition above about 60%
Target sequence (Q8TCT1 whole entry, looked up): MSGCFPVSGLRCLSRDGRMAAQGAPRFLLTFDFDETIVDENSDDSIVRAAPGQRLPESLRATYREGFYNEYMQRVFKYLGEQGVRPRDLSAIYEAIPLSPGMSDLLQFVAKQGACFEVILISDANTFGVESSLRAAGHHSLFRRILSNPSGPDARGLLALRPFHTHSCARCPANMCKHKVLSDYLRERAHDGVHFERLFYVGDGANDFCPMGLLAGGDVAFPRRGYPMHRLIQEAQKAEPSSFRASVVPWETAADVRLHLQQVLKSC
AI-2 QS mod: modulates the Vibrio harveyi AI-2 quorum sensing system. Vibrio harveyi JMH597 AI-2 luminescence/OD600 ratio, 9 h; active compounds read low; strain lacks LuxN and CqsS sensors; 0 = neutral-control median. activity change, % at 7.5 µM. 300,000 compounds, 0.4% hits. AID 2094; in the data active = activity change below about -75%, passing the limit was not always enough; inconclusive = no clear call, values can overlap the other calls;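 also: luminescence divided by OD600 gain over 9 h not by final OD600 alone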
HSF-1 act: increases HSF-1 driven luciferase reporter signal; NIH3T3-HGL HSF-1 luciferase reporter, MG132, 8 h; 100% = twice DMSO control signal; activation, % at 9 µM; 300,000 compounds, 1.7% hits; AID 504408;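 active = mean replicate activation of at least 50% with a set share of replicates each reaching 50%; inconclusive = only one of those two conditions met; inactive = mean below 50% and too few replicates reaching it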;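 also: 0% = median of the neutral control wells and 100% = twice that signal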
core dimer inh: HCV core protein dimerization inhibition | TR-FRET GST/Flag-core106 dimerization, 1536-well | inhibition, % at 5 µM | 300,000 compounds, 0.33% hits | AID 1899;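 active = inhibition above the mean of all tested compounds plus 3 SD, set per screening campaign, cut at about 45% in these data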
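Assay system: tagged HCV core106 pair (GST and Flag); medium: KF-containing HEPES buffer, pH 7.45, DTT, CHAPS, BSA; also added: Eu donor and XL665 acceptor anti-tag antibodies; dosing: 5 µM single dose; timing: compound-protein-antibody incubation 4 h at 22.5 °C; signal: TR-FRET 671 and 617 nm emission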
* hit, by the source's call. The list is not random: actives were taken first. Their share in the collection is about 6.8%.

For Cc1cc2c(cc1S(=O)(=O)N1CCN(c3cccc(C)c3C)CC1)OCC(=O)N2 the results were HSF1 inh 0, PHOSPHO1 block 25, AI-2 QS mod 56, HSF-1 act -15 and core dimer inh 15.
`O=C(Cc1ccccc1)Nc1cc(Cl)ccc1Sc1ccccc1` gave HSF1 inh 29, ALR H2O2 inh 2, PHOSPHO1 block 3, AI-2 QS mod 24, HSF-1 act 58* and core dimer inh -2.
Screening CN(CC(=O)Nc1sccc1C#N)C1CCCCC1 returned HSF1 inh 0, ALR H2O2 inh 2, PHOSPHO1 block -4, AI-2 QS mod 10, HSF-1 act -15 and core dimer inh 51*.
For O=C(Nc1ccc(-c2nc3ccccc3o2)cc1)c1ccc(N2CCOCC2)c([N+](=O)[O-])c1 the results were HSF1 inh -8, ALR H2O2 inh 0, PHOSPHO1 block 12, AI-2 QS mod 30, HSF-1 act -1 and core dimer inh 2.
CC(C)c1ccc(N(C(=O)c2csnn2)C(C(=O)NC(C)(C)C)c2ccncc2)cc1 (stereo unspecified) was read as HSF1 inh 40, ALR H2O2 inh 3, PHOSPHO1 block 31, AI-2 QS mod 8, HSF-1 act 66* and core dimer inh -3.
For NC(=O)c1cc2cc(Cl)ccc2oc1=Nc1cccc(C(F)(F)F)c1 the results were HSF1 inh -2, ALR H2O2 inh 91*, PHOSPHO1 block -11, AI-2 QS mod -1, HSF-1 act 0 and core dimer inh 17.
Screening Cc1ccc(-c2ccc(=O)n(CC(=O)NCC3COCCO3)n2)cc1 (stereo unspecified) returned HSF1 inh -3, ALR H2O2 inh -7, PHOSPHO1 block 0, AI-2 QS mod 23, HSF-1 act 3 and core dimer inh -7.
`CCC1(c2ccccc2)NC(=O)N(CC(=O)NC2CCCCCC2)C1=O` (stereo unspecified) gave ALR H2O2 inh -4.
Screening CC(C)N1CCC(N2CCN(C3CCCCCC3)CC2CCO)CC1 (stereo unspecified) returned HSF1 inh -8, ALR H2O2 inh 1, PHOSPHO1 block -24, AI-2 QS mod 15, HSF-1 act 3 and core dimer inh -2.
For Cc1cccn2cc(-c3ccc(F)cc3)nc12 the results were HSF1 inh 32, ALR H2O2 inh 96*, PHOSPHO1 block 7, AI-2 QS mod 19, HSF-1 act 47 and core dimer inh -1.
`CN(CCC#N)C(=O)COC(=O)c1c2c(nc3ccccc13)/C(=C/c1ccco1)CC2` gave HSF1 inh -6, ALR H2O2 inh -36, PHOSPHO1 block -32, AI-2 QS mod 26, HSF-1 act -11 and core dimer inh 53*.
CCN(C(=O)COC(=O)c1cc(-c2cccs2)nc2ccccc12)C1CCS(=O)(=O)C1 (stereo unspecified) was read as HSF1 inh 5, ALR H2O2 inh 0, PHOSPHO1 block 63*, AI-2 QS mod 14, HSF-1 act 9 and core dimer inh 4.
CCOCCCN(C(=O)Cn1nnc(-c2ccc(C)o2)n1)C(C(=O)NCC1CCCO1)c1ccc(F)cc1 (stereo unspecified) was read as HSF1 inh 0, ALR H2O2 inh -5, PHOSPHO1 block 25, AI-2 QS mod 29, HSF-1 act 18 and core dimer inh -1.
Screening Cc1c(C(=O)NCCc2ccccc2)oc2ccccc12 returned HSF1 inh 32, ALR H2O2 inh 4, PHOSPHO1 block 35, AI-2 QS mod 4, HSF-1 act 62* and core dimer inh 14.
`Cc1ccc(-c2cc(C(F)F)n3ncc(C(=O)Nc4c(C)nn(Cc5c(Cl)cccc5Cl)c4C)c3n2)cc1` gave HSF1 inh 1, PHOSPHO1 block -5, AI-2 QS mod 13, HSF-1 act 14 and core dimer inh 11.
Cc1cc(C)c2ccc(N)nc2c1O was read as HSF1 inh 7, ALR H2O2 inh 91*, PHOSPHO1 block 20, AI-2 QS mod 19, HSF-1 act 24 and core dimer inh -18.
